# Bioassay records deposited in PubChem BioAssay by several laboratories.
# Shown are actives, neighbours in structure and some others; about 1.2% of the full set was active somewhere.
# S1P3 antag: antagonists of human S1P3 receptor; Q99500; CHO S1P3 NFAT-BLA reporter, FRET fluorescence, antagonist mode; inhibition, % at 4.98 µM; actives 0.27% (n = 170,000); AID 485;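 active = inhibition above the plate cutoff, the mean inhibition of test wells on that plate plus 3 SD, cut at about 28% in these data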;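 note: cells challenged with S1P at its EC80 of 0.8 µM; blue over green emission ratio from cleaved BLA substrate after 4 h stimulation; 0% = S1P-stimulated wells and 100% = unstimulated DMSO-only wells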
# Redox H2O2 prof: compounds producing H2O2 with reducing agent – biochemical, NIH compound library profiling, artefact control for MLSCN library redox annotation, primary screen; DTT-dependent redox cycling H2O2, phenol red/HRP absorbance; 100% = 100 µM peroxide control, 0% = buffer; AID 878; activation, % at 10 µM; actives 0.03% (n = 200,000);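 active = activation of at least 50% relative to the plate's high and low controls in the primary single-dose screen; inactive = activation below 50%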;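 note: compound incubated with DTT at 0.8 mM final as the reducing agent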
# FXIa inh 1536: inhibitors of human coagulation factor XIa; P03951; inhibition, % at 5 µM; purified FXIa, Boc-Glu-Ala-Arg-AMC fluorogenic substrate; actives 0.14% (n = 220,000);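 active = inhibition of at least 40%; inactive = inhibition below 40%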;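 note: fluorescence of freed AMC excited at 355 nm; 0% = enzyme without compound and 100% = no enzyme blank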
# Target sequence (P03951 19-387 limits assumed): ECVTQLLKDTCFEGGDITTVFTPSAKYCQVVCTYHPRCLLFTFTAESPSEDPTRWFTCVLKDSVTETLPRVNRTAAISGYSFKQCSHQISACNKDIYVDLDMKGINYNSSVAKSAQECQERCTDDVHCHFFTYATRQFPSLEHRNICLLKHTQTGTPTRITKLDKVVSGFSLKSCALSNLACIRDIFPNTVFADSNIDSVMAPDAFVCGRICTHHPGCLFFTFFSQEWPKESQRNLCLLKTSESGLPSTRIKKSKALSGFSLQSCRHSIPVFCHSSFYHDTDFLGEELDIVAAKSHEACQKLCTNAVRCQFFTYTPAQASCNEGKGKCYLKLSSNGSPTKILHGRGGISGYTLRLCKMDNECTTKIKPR
# Target sequence (P03951 388-625 limits assumed): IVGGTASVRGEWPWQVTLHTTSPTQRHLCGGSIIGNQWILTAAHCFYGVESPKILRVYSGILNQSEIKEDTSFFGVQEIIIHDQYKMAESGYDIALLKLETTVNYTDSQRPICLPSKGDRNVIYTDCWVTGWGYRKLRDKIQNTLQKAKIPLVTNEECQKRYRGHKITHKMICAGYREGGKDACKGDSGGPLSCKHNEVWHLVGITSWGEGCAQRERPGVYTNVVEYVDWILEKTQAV
# thrombin 1536: thrombin (human) inhibition; actives 0.26% (n = 220,000); alpha-thrombin, Boc-VPR-AMC fluorogenic substrate cleavage; P00734; inhibition, % at 5 µM; AID 1046;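 active = inhibition at or above 40%; inactive = inhibition below 40%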;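 note: 0% = enzyme with no compound and 100% = wells without enzyme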
#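 Material: human alpha-thrombin protein; Also added: Boc-VPR-AMC substrate, 15 µM final; Timing: enzyme reaction carried out at room temperature; Signal: fluorescence, ex 355 nm, em 460 nm; Measure: % inhibition of thrombin; Controls: enzyme without compound as high, wells lacking enzyme as low.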
# KLK5 inh: kallikrein 5 (human) inhibition | actives 0.59% (n = 210,000) | Q9Y337 | inhibition, % at 5 µM | recombinant hK5, fluorogenic AMC substrate cleavage;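 active = inhibition of 40% or more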;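 note: 0% = enzyme controls without compound and 100% = no-enzyme blanks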
# FXIIa inh 1536: blocks human coagulation factor XIIa protease activity; purified FXIIa, Boc-QGR-AMC fluorogenic substrate, 2 h; inhibition, % at 5 µM; actives 0.3% (n = 220,000); AID 800; in the data active = inhibition above about 40%;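 note: 0% = enzyme with no compound and 100% = blank without enzyme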
# * marks the source's active call; other numbers are inactive results; / = not tested or not shown.
SMILES,S1P3 antag,Redox H2O2 prof,FXIa inh 1536,thrombin 1536,KLK5 inh,FXIIa inh 1536
Oc1cccc(-c2nc3ccccc3s2)c1,-16,3,14,104*,63*,12
COc1ccc(C(=O)N2CCC(c3ccccc3)CC2)c(OC)c1OC,-7,1,-1,/,-4,4
O=C(NCc1ccccc1)c1nc(-c2cccs2)no1,7,-1,27,44*,12,26
CC12CCC(c3c(C(=O)N4CCOCC4)nn(-c4ccccc4)c31)C2(C)C (stereo not drawn),-22,-4,31,2,41*,40*
O=C(Cn1c(-c2cscn2)nc2ccccc21)Nc1ccccc1F,/,2,8,32,42*,22
Cc1nc(Nc2cccc(O)c2)c2c3c(sc2n1)CCC3,8,/,-2,-6,1,6
CCOC(=O)/C(=N\Nc1cc(Cl)ccc1Cl)N1CCN(CC)CC1,5,1,2,-15,-5,12
O=C1C=CC(O)(c2cc(=O)c3c(O)cc(O)cc3o2)C=C1,-10,1,-2,-3,-15,7
CCc1nnc(NC(=O)CSc2nc3c(cc2C#N)CCCC3)s1,2,3,1,12,49*,3
O=c1c2cc3c(nc2[nH]c(=S)n1-c1ccccc1)CCCC3,11,/,-1,-9,-6,4
C/C(CC(=O)NCCCN1CCOCC1)=N\NC(=O)COc1ccc(Cl)cc1,/,1,-1,2,-4,15
O=C(O)CCC(=O)N1N=C(c2ccccc2)CC1c1cccs1 (stereo not drawn),-4,/,4,2,3,10
COc1ccc(NC(=O)C2CCCN(S(=O)(=O)c3cccc4cccnc34)C2)c(OC)c1 (stereo not drawn),-6,-1,13,21,113*,33
CCC(CC)c1nnc(NC(=O)CCN2C(=O)c3ccccc3C2=O)s1,/,0,4,27,53*,25
Cc1ccc(C)c(SCC(=O)OCC(=O)Nc2ccc(S(=O)(=O)N3CCOCC3)cc2)c1,/,1,5,50*,-4,10
Cc1nc2ccccc2c(=O)n1NC(=O)c1c(O)c2ccccc2n(C)c1=O,73*,/,/,/,/,/
CCC(CC)c1nnc(NC(=O)Oc2ccccc2)s1,/,1,30,2,2,43*
NC(=O)COC(=O)c1cccc(S(=O)(=O)N2CCN(c3ccc(F)cc3)CC2)c1,-3,0,-4,-2,-6,-1
CCOC(=O)N1CCN(C(=O)CSCC(=O)Nc2nc(-c3ccc(Cl)s3)cs2)CC1,5,0,8,50*,-5,15
COC(=O)c1ccccc1NC(=O)C1CC(=O)N(c2ccc(F)cc2)C1 (stereo not drawn),-9,3,9,50*,89*,29
COc1ccc(-c2cn3cccc(C)c3n2)cc1F,15,0,32,13,41*,21
COc1ccccc1CNCC(=O)N1CC(=O)Nc2ccccc21,-16,0,-1,-3,0,8
COc1ccc(Oc2ccccc2C=O)cc1,/,3,4,20,51*,20
Cc1cc(/C=C2/NC(=O)NC2=O)c(C)n1C,-26,-1,-4,-12,-2,8
CCN1CCCC1CNC1=NCCCCC1 (stereo not drawn),-12,0,2,4,-17,15
SMILES,S1P3 antag,Redox H2O2 prof,FXIa inh 1536,thrombin 1536,KLK5 inh,FXIIa inh 1536
Cc1csc2c(NCCCN3CCOCC3)ncnc12,-4,/,1,-4,-2,7
Cc1cc(Nc2ccc(Br)cc2)n2nc(C)nc2n1,8,-1,4,6,8,10
CC(=O)Nc1ccccc1-c1nc2ccc(C(=O)N3CCN(c4cccc(C)c4)C(C)C3)cc2[nH]c1=O (stereo not drawn),/,-1,-4,18,59*,16
Cc1onc(-c2c(Cl)cccc2Cl)c1-c1nnc(-c2ccc(Cl)cc2)o1,-6,/,3,-5,0,3
O=C(O)/C(=C\c1ccc(Br)cc1)c1ccc(S(=O)(=O)N2CCCCC2)s1,-8,0,29,-2,-7,22
O=C(COC(=O)CCc1nc2ccccc2c(=O)[nH]1)Nc1ccc(Cl)cn1,-10,/,105*,16,43*,40
CCOC(=O)C(C(=O)NCc1cccc(OC)c1)c1ncc(C(F)(F)F)cc1Cl (stereo not drawn),/,1,19,25,36,45*
C=CCOC(=O)C1=C[C@H](C2CCCCC2)[C@@H](CCCO)[C@H](OCC)O1,-12,0,-2,-12,-3,3
CSc1ccc(C(=O)/C=C/c2ccc(N)cc2)cc1,-11,0,17,22,69*,6
Cc1c(NC(=O)Nc2ccccc2Cl)c(=O)n(-c2ccccc2)n1C,-1,-2,0,-2,/,6
CC(=O)NC(C)c1ccc(Cl)c(Cl)c1 (stereo not drawn),25,-1,14,16,68*,0
COCCNC(=S)NN=C1CCC(c2ccccc2)CC1 (stereo not drawn),-20,-1,-3,-3,-2,5
Cc1ccc(N2C(=O)CC(N3CCc4ccccc43)C2=O)cc1Cl (stereo not drawn),27,1,0,8,-9,8
O=C1c2ccccc2C(=O)N1CCN1CCCCC1,-33,1,1,31,51*,25
COc1ccc(C(C)=O)cc1Cn1cnc2c(cnn2C)c1=O,-8,/,-6,-5,-7,0
Cc1ccc(NC(=O)C(OC(=O)c2ccc(O)cc2)c2ccccc2)cc1Cl (stereo not drawn),2,0,-5,-12,-14,2
C=C(C)CN=c1scc(C)n1/N=C/c1ccco1,-3,-1,4,9,43*,10
Nc1nnc(CCS(=O)(=O)c2ccc(Cl)cc2)s1,/,-1,-1,4,0,16
CN(Cc1ccccc1)c1nc2nonc2nc1N1CCCC(CN2CCCC2=O)C1 (stereo not drawn),6,/,0,-10,-1,2
O=C(CCN1C(=O)C2C3C=CC(C3)C2C1=O)NC1CCCc2ccccc21 (stereo not drawn),8,3,13,14,53*,23
N#Cc1c(-c2ccccc2)ccnc1N1CCOCC1,-12,0,-3,-5,-23,7
O=S1(=O)CC(O)C(N=Nc2c(O)n(Cc3ccccc3)c3ccccc23)C1 (stereo not drawn),2,/,7,-1,2,7
C/C(CC(=O)NCCCN1CCOCC1)=N\NC(=O)COc1ccc(C)cc1,-12,0,3,11,47*,24
COc1ccc(N=C2S/C(=C\c3cc(C)n(C)c3C)C(=O)N2C)cc1,/,-4,8,12,41*,0
